Rows were chosen to be rich in hits. Some 4% of all compounds tested hit in one or more screens of this group.
OX1R antag-1 – antagonists of human orexin 1 receptor; AID 434989; actives 0.43% (n = 330,000); CHO/OX1R cells, Fluo-8 calcium fluorescence, orexin A; O43613; inhibition, % at 5 µM;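 active = inhibition above its plate's threshold, mean inhibition of all tested compounds on the plate plus 3 SD, cut at about 37% in these data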;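 note: 0% = orexin A challenge wells and 100% = SB-334867-A antagonist wells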
Target sequence (O43613 whole entry, looked up): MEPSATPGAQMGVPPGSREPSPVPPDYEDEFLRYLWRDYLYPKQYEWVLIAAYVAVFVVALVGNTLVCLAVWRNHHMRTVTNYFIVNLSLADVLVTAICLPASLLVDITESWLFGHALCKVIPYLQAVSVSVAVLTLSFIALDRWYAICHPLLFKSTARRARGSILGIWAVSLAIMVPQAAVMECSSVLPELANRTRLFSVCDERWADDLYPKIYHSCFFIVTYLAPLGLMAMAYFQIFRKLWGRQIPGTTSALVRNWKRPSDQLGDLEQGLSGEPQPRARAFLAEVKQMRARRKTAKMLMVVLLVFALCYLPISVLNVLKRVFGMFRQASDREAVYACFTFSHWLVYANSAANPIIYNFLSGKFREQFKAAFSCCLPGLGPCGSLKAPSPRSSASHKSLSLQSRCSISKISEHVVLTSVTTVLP
TAAR1 ag – human TAAR1 agonism; Q96RJ0; CHO RD-HGA16 TAAR1, Fluo-8 calcium fluorescence; vehicle wells 0%, saturating PEA agonist 100%; activation, % at 3 µM; actives 0.99% (n = 360,000); AID 624467;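 active = activation above the mean activation of all test compounds in the run plus 3 SD, cut at about 38% in these data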
Target sequence (Q96RJ0 whole entry, looked up): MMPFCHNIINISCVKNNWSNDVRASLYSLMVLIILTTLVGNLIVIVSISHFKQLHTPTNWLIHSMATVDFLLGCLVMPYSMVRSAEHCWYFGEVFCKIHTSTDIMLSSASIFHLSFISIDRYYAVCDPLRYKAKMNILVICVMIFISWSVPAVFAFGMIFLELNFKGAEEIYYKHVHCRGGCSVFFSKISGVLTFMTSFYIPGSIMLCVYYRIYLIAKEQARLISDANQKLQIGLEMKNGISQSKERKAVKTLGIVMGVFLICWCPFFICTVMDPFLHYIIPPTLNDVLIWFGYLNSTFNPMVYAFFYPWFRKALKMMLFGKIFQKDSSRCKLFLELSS
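Assay system: CHO-derived RD-HGA16 cells with stable Gα16 and human TAAR1; timing: 17-24 h seeding, 75 min 37 °C dye, 30 min RT; read-out: % activation from peak over basal fluorescence ratio, DMSO-to-PEA scaled; measured by: kinetic Fluo-8 calcium fluorescence; benchmarks: low control DMSO, high control PEA (EC100); doses: 3 µM single concentration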
OX1R antag-2 – antagonists of human orexin 1 receptor (OX1R). inhibition, % at 6.6 µM. actives 1.8% (n = 330,000). O43613. OX1R-expressing cells, FRET antagonist read-out; in the data active = inhibition mostly above about 38%, no sharp cut-off; inactive = mostly below about 40%;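 note: 0% = agonist challenge alone and 100% = reference antagonist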
TAAR1 antag – antagonists of human TAAR1 | inhibition, % at 3 µM | actives 1.5% (n = 360,000) | Q96RJ0 | CHO RD-HGA16 TAAR1, Fluo-8 calcium fluorescence, antagonist;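 active = inhibition above a per-plate cutoff, the mean inhibition of test compounds on that plate plus 3 SD, cut at about 49% in these data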;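 note: 0% = DMSO plus EC80 beta-PEA response and 100% = DMSO alone without agonist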
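Test system: hTAAR1-expressing CHO RD-HGA16 cells, Gα16-coupled; Probe or stimulus: EC80 β-phenethylamine stimulus; Compound dosing: single nominal final test compound concentration of 3 µM; Timing: 140 s kinetic read after compound, 140 s after agonist; Signal: Fluo-8 calcium-sensitive fluorescence; Measure: % inhibition of agonist calcium response; Controls: DMSO and EC80 PEA controls.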
CHO parental Ca – counter-screen: ATP calcium response change in parental CHO cells; parental CHO-K1, ATP-induced calcium, Fluo-8 fluorescence; actives 0.63% (n = 330,000); inhibition, % at 5.6 µM; AID 463079;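 active = inhibition above that plate's mean sample inhibition plus 3 SD, cut at about 26% in these data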;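 note: 0% = ATP-challenged DMSO wells and 100% = DMSO wells without ATP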
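material = parental CHO cells | also added = ATP as calcium-mobilizing challenge | dosing = single point at 5.6 µM | detection = intracellular calcium via Fluo-8 no-wash fluorescent dye | read-out = % inhibition | benchmarks = low control ATP plus DMSO, high control DMSO only | repeats = one well per compound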
* hit, by the source's call; . = no result shown.

SMILES | OX1R antag-1 | TAAR1 ag | OX1R antag-2 | TAAR1 antag | CHO parental Ca
Cc1ccccc1CN(C)C(=O)COC(=O)c1ccc2[nH]c(C)c(C)c2c1 | 30.5 | 5.4 | 52.9* | 37.9 | -15.9
CN(C)c1ccc(-c2csc(C(O)c3ccc(F)c(F)c3)n2)cc1 (stereo not given) | . | 99.9* | . | 98.8* | .
O=C1/C(=C/c2cccc(Br)c2)SC(=S)N1CCC(=O)N(CCO)c1ccccc1 | -19.0 | 7.2 | 0.2 | 8.6 | 38.5*
COc1cccc(-c2nc(CS(=O)(=O)CC(=O)Nc3ccccc3Cl)c(C)o2)c1 | 5.1 | 0.9 | 51.3* | -1.2 | -19.1
O=C(COc1ccc(Nc2ccccc2)cc1)Nc1ccncc1 | 18.8 | 9.8 | 18.4 | 27.6 | 36.8*
CC(=O)Nc1cccc(-c2csc(C(C)(O)c3cccc(F)c3)n2)c1 (stereo not given) | . | 2.6 | . | -8.2 | .
Oc1ccc(Br)cc1C1Nc2ccccc2S1 (stereo not given) | -8.1 | 2.6 | 0.3 | 6.4 | -6.4
COC(=O)c1cccc(NC(=O)/C=C/c2ccc3c(c2)OCO3)c1 | -1.6 | 14.2 | 51.8* | 28.4 | -4.6
CC(C)(C)C(=O)NCCCc1nc2ccccc2n1CCCOc1ccc(Cl)cc1 | -8.9 | 18.8 | 8.2 | 65.5* | 1.5
Cc1c(C(=O)NCCc2ccccc2)oc2ccc(S(=O)(=O)N3CCOCC3)cc12 | 12.1 | 38.1* | 5.5 | 28.9 | 5.0
Cc1nc(C)c(N)c(=O)[nH]1 | -19.3 | 1.2 | 14.6 | -8.9 | -6.6
COc1cc(C(CC(=O)Nc2ccc(C)cn2)N2Cc3ccccc3C2=O)cc(OC)c1OC (stereo not given) | -33.5 | 2.6 | 8.8 | -8.4 | -17.2
CC(C)Cc1nnc(NC(=O)C2CC(=O)N(c3ccc4c(c3)OCCO4)C2)s1 (stereo not given) | -31.1 | 2.8 | 2.4 | -6.5 | -22.2
Cc1cccc(N2CCN(CC(=O)Nc3ccc(S(=O)(=O)N4CCOCC4)cc3)CC2)c1C | 33.5 | 9.4 | 26.3 | -1.1 | 55.5*
Cc1ccc(S(=O)(=O)N(C)C)cc1NC(=O)COC(=O)/C(=C/c1ccc(F)cc1)c1cccs1 | -23.6 | 1.3 | 14.4 | 22.7 | -22.7
S=c1[nH]nc2sc3ccccc3n12 | . | 0.3 | . | -2.7 | .
Cc1ccc(NC(=O)CN(C)S(=O)(=O)c2cccc3cccnc23)cc1C | -19.5 | 6.1 | 39.1* | 12.4 | -9.8
O=C(/C=C/c1ccccc1)Nc1cccc(C(=O)NCCCCc2ccccc2)c1 | . | 12.4 | . | 67.0* | .
COc1c(F)c(F)c(C(=O)Nc2ccc(-c3nc4ccccc4[nH]3)cc2)c(F)c1F | -7.9 | 7.3 | 10.5 | 35.2 | -2.6
Cc1cc(C)n(CC(=O)N/N=C/c2ccc([N+](=O)[O-])s2)n1 | -10.1 | 4.4 | 57.9* | 3.6 | -4.4
O=C(OCc1nc2ccsc2c(=O)[nH]1)c1ccc(Cl)s1 | -20.2 | -0.3 | 9.8 | -9.1 | -11.6
O=C(CSc1n[nH]c(-c2ccc(Br)cc2)n1)NC1CCCC1 | -2.4 | 43.2* | 3.2 | 66.7* | -7.6
O=C(NCc1ccccc1)C1CCCN(S(=O)(=O)c2cccc3nonc23)C1 (stereo not given) | -29.7 | 1.5 | 54.6 | 1.4 | -9.6
O=C(NCc1ccco1)C1CCN(C(=O)c2ccc(Cl)cc2)CC1 | -19.1 | 0.2 | 13.3 | 7.5 | -10.0
O=C(NCCc1ccccc1)c1ccc(Cl)c(S(=O)(=O)N2CCOCC2)c1 | . | 4.0 | . | 5.3 | .
SMILES | OX1R antag-1 | TAAR1 ag | OX1R antag-2 | TAAR1 antag | CHO parental Ca
CC(=O)N1C[C@@H](CO)[C@@H](N(C)C(=O)/C=C/c2ccccc2)C[C@H]1c1ccccc1 | . | -0.5 | . | -3.9 | .
FC(F)(F)c1nc(-c2cccs2)ncc1-c1nnnn1-c1ccc(Cl)cc1 | 22.4 | 6.1 | 54.7 | 58.7* | 29.2
CCOc1ccc2oc(C(=O)OCC(=O)NC3CCCC3)c(C)c2c1 | -21.6 | 1.8 | 10.9 | 7.2 | -10.0
COc1ccc(NC(=O)C2Cc3c(-c4ccc(Cl)cc4)ccnc3O2)cn1 (stereo not given) | . | -0.9 | . | -12.5 | .
NC(=O)c1ccsc1NC(=O)COC(=O)CNC(=O)c1ccc(Cl)cc1 | -29.9 | 6.9 | 6.6 | 24.2 | -24.5
O=S(=O)(NC1CCCC1)c1ccc(S(=O)(=O)N2CCc3ccccc32)cc1 | -2.8 | 18.5 | 31.9 | 26.8 | 38.9*
CCCC(=O)NC1=C(Cl)C(=O)c2ccccc2C1=O | . | 54.0* | . | 51.7* | .
CN(C)C1(CN=Cc2cc(Cl)cc([N+](=O)[O-])c2O)CCCCC1 | -12.1 | 4.6 | 43.3* | -15.0 | -7.7
O=C(O)CCCNc1cc(N2CCN(C(=O)c3ccco3)CC2)c2noc3c2c1C(=O)c1ccccc1-3 | -20.2 | 5.1 | 57.6* | 10.7 | -15.9
NC(c1ccccc1)c1csc(Nc2ccc(C(=O)NCCO)cc2)n1 (stereo not given) | . | 3.0 | . | -12.7 | .
COc1cc(OC)cc(C(=O)NCC2CCCN(C(=O)c3csc(C)n3)C2)c1 (stereo not given) | -10.6 | 1.0 | 11.6 | -9.5 | -13.9
O=C(O)c1cccc(NC(=O)c2ccc3c(c2)C(=O)N(CC2CCCO2)C3=O)c1 (stereo not given) | -1.8 | 2.8 | 55.8* | 17.8 | 3.9
CC(C)n1c(=N)c(C(=O)NCCc2ccccc2)cc2c(=O)n3ccccc3nc21 | -16.3 | -0.5 | 55.4* | -1.6 | -17.5
O=C(CN1C(=O)/C(=C\c2ccccc2Br)Oc2ccccc21)NCCCN1CCOCC1 | 18.8 | 0.4 | 49.0* | -1.5 | -24.2
O=C(COc1ccccc1/C=C1\SC(=O)NC1=O)Nc1ccc(F)cc1 | -21.7 | 7.5 | 76.6* | 13.5 | -4.0
Cc1cc(C)c2cc(C#N)c(NCCOC(=O)c3ccccc3C)nc2c1 | -0.4 | 3.5 | 36.5* | -20.0 | -41.8
CN(C)S(=O)(=O)c1ccc(Nc2ccc(-c3ccc4c(c3)OCCO4)nn2)cc1 | 10.1 | 15.6 | 16.1 | 48.8* | -2.0
COc1cccc(-c2c(C(=O)N/N=C/c3cccnc3)nnn2-c2nonc2N)c1 | -12.8 | 5.1 | 10.0 | 11.9 | -14.8
CCOC(=O)C1CCCN(C(=O)CCCn2nnnc2CN2CCOCC2)C1 (stereo not given) | . | 39.6* | . | 22.0 | .
COc1ccc(CCC(=O)Nc2ccc3c(c2)OCO3)cc1 | -18.9 | 1.6 | 11.6 | -8.8 | -13.6
CC1Sc2ccc(S(=O)(=O)N(C)Cc3ccccc3)cc2NC1=O (stereo not given) | -18.9 | 6.6 | 28.6 | 48.8* | -11.4
COC(=O)C1(C)NC(c2ccc(OC)cc2)C2C(=O)N(c3ccccc3)C(=O)C21 (stereo not given) | -4.2 | 0.0 | -9.3 | -5.7 | -11.5
Cc1cc(Nc2cccc(Br)c2)cc(=O)n1-c1cccc(Br)c1 | . | -0.4 | . | -22.2 | .
CC(C)C(NS(=O)(=O)c1ccccc1)C(=O)N1CCCC1 (stereo not given) | -9.1 | -0.8 | -4.1 | 6.9 | 0.8
NC(=O)COc1c(-c2ccc(Br)o2)oc2ccccc2c1=O | 7.2 | . | 71.7* | . | -12.7
Cc1ccc(-c2nc(C)sc2CC(=O)OCC(=O)Nc2ccc(F)c(Cl)c2)cc1 | -22.3 | -1.0 | 7.5 | -7.8 | -16.8

Bioassay records (PubChem)
